Activity calls are given as the source filed them. No cut-off for these calls is given here.
Experiments:
[1] = molecular target: Sterol 14-alpha demethylase (Trypanosoma cruzi (strain CL Brener), UniProt Q7Z1V1); experiment: Binding affinity to Trypanosoma cruzi CYP51 expressed in Escherichia coli by spectral titration
[2] = molecular target: Sterol 14-alpha demethylase (Trypanosoma cruzi (strain CL Brener)) (UniProt Q7Z1V1); experiment: Inhibitory potency at Trypanosoma cruzi CYP51 assessed as molar ratio of drug to enzyme required to slow down the reaction twofold at 1 uM enzyme concentration
Sequence of Sterol 14-alpha demethylase (Trypanosoma cruzi (strain CL Brener)) (Q7Z1V1 whole entry, looked up): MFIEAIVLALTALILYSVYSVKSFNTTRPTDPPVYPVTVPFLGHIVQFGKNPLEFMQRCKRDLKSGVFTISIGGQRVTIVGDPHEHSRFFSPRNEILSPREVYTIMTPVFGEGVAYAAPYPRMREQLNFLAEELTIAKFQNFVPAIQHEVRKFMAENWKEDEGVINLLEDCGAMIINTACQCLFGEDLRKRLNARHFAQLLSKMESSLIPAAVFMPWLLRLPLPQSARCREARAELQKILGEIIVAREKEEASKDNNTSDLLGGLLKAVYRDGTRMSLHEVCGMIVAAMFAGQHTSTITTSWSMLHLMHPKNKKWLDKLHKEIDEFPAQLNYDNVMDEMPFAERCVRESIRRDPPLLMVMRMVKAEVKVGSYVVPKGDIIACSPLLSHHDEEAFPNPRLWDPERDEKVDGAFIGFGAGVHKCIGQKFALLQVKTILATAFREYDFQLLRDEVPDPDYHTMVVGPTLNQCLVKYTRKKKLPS
Outline: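 Reconstituted with T. brucei CPR and DLPC (TCCYP51:CPR:DLPC 1:2:50). Final mix: 1 μM TCCYP51, 50 μM [3H]-MDL in MOPS pH 7.4 with KCl, MgCl2, glycerol and an isocitrate/isocitrate dehydrogenase system. Inhibitors 1–100 μM, 5 min preincubation at 37°C, started with NADPH. Sterols by reverse-phase radio-HPLC. I/E2 is the inhibitor/enzyme molar ratio halving the initial rate.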

[3] = system: Trypanosoma cruzi; experiment: Antitrypanosomal activity against Trypanosoma cruzi trypomastigotes in cardiomyocytes at 10 uM after 72 hrs; type: functional, organism-based
Outline: (§1)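 Trypomastigotes (10^6) were pre-exposed for 30 min to inhibitor in DMSO (1–50 μM) or DMSO control. They then infected rat cardiomyocyte monolayers in triplicate at 10 parasites/cell for 2 h. Unbound parasites were removed and cells were grown in DMEM/10% FBS for 72 h. Parasites per 200 cells and % infection were counted on Giemsa-stained monolayers. Results are mean ± SD, with Student t test.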

[4] = system: Trypanosoma cruzi; experiment: Antitrypanosomal activity against Trypanosoma cruzi trypomastigote in cardiomyocytes assessed as decrease in intracellular parasites at 20 uM after 72 hrs; type: functional, organism-based; outline: as §1
[5] = molecular target: T1, Prostaglandin G/H synthase 2 (Mus musculus) (UniProt Q05769); experiment: Inhibitory potency at mouse COX2 assessed as molar ratio of drug to enzyme required to slow down the reaction twofold at 0.1 uM enzyme concentration
T1 sequence (whole entry): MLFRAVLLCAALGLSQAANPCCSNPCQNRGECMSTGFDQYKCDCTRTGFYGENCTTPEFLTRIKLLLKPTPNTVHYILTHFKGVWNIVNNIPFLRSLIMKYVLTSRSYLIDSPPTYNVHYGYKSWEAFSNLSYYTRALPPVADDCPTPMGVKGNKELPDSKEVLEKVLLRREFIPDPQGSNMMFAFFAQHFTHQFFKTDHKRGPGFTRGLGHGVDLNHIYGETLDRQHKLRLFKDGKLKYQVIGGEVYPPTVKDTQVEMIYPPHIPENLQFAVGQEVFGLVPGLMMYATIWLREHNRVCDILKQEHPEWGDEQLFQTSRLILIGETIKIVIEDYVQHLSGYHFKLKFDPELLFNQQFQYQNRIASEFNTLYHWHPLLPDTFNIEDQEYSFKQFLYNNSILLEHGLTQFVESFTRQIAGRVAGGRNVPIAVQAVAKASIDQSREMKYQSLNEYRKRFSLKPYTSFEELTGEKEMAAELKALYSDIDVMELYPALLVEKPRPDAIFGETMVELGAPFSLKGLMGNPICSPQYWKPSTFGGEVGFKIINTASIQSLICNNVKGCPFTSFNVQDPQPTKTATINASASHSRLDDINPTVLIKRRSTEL
Outline: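 Mouse cyclooxygenase-2 at 100 nM final concentration. Potency is expressed as the inhibitor/enzyme molar ratio giving a two-fold decrease in the initial rate of catalysis (I/E2).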

[6] = system: Trypanosoma cruzi; experiment: Antitrypanosomal activity against Trypanosoma cruzi trypomastigotes in cardiomyocytes; type: functional, organism-based; outline: as §1
[7] = system: Trypanosoma cruzi; experiment: Antitrypanosomal activity against Trypanosoma cruzi amastigotes in cardiomyocytes; type: functional; outline: as §1
[8] = system: Trypanosoma cruzi; experiment: Antitrypanosomal activity against Trypanosoma cruzi epimastigotes assessed as blocking of cellular sterol composition at 50 uM after 24 hrs

Sequence of Sterol 14-alpha demethylase (Q7Z1V1 whole entry): as the sequence (Q7Z1V1 whole entry, looked up) above

| SMILES | Kd [1] [nM] | Ratio [2] | Activity [3] | Activity [4] | Ratio [5] | Activity [6] | Activity [7] | Activity [8] | EC50 ([7]; read-out: ED50 (the source's name)) [nM] |
| --- | --- | --- | --- | --- | --- | --- | --- | --- | --- |
| COc1ccc2c(c1)c(CC(=O)NCC(C)c1ccccc1)c(C)n2C(=O)c1ccc(Cl)cc1 (stereo unspecified) | 150 | < 1 | Active | Active | > 40 |  |  |  |  |
| COc1ccc2c(c1)c(CC(=O)NCc1ccc(Cl)nc1)c(C)n2C(=O)c1ccc(Cl)cc1 |  | 4.2 |  |  | < 1 | Dose-dependent effect | Dose-dependent effect |  |  |
| O=C(Nc1ccncc1)C1c2ccccc2Oc2ccccc21 | 750 | 14 |  |  |  |  |  |  |  |
| COc1ccc2c(c1)c(CC(=O)NCCc1cccc(Cl)c1)c(C)n2C(=O)c1ccc(Cl)cc1 | 360 | < 1 | Active | Active | < 1 |  |  |  |  |
| COc1ccc2c(c1)c(CC(=O)NC(C)c1ccncc1)c(C)n2C(=O)c1ccc(Cl)cc1 (stereo unspecified) | 370 | 8.5 |  |  | 1.7 |  |  |  |  |
| COc1ccc2c(c1)c(CC(=O)Nc1ncccn1)c(C)n2C(=O)c1ccc(Cl)cc1 |  | 15 |  |  | 3.6 |  |  |  |  |
| COc1ccc2c(c1)c(CC(=O)NCc1ccc(C(F)(F)F)nc1)c(C)n2C(=O)c1ccc(Cl)cc1 |  | 7.7 |  |  | < 1 |  |  |  |  |
| COc1ccc2c(c1)c(CC(=O)NCc1ccncc1)c(C)n2C(=O)c1ccc(Cl)cc1 | 540 | 10 |  |  | 10 |  |  |  |  |
| COc1ccc2c(c1)c(CC(=O)Nc1cccnc1)c(C)n2C(=O)c1ccc(Cl)cc1 | 290 | 9.1 |  |  | 2.1 |  |  |  |  |
| COc1ccc2c(c1)c(CC(=O)NCCc1cccnc1)c(C)n2C(=O)c1ccc(Cl)cc1 | 2310 | 6.3 |  |  |  | Dose-dependent effect |  | Active | < 1000 |
| CCC(C(=O)Nc1ccncc1)c1ccccc1 (stereo unspecified) | 440 | 10 |  |  |  |  |  |  |  |
| CC1CCC(C(=O)NC(Cc2c[nH]c3ccccc23)C(=O)Nc2ccncc2)CC1 (stereo unspecified) |  |  |  |  |  | Dose-dependent effect | Dose-dependent effect |  |  |
| COc1ccc2c(c1)c(CC(=O)NCc1ccccn1)c(C)n2C(=O)c1ccc(Cl)cc1 | 7600 | 13 |  |  | > 10 | Dose-dependent effect | Dose-dependent effect |  |  |
| COc1ccc2c(c1)c(CC(=O)Nc1ccccn1)c(C)n2C(=O)c1ccc(Cl)cc1 | 3300 | 11 |  |  | 2.1 |  |  |  |  |

Source: ChEMBL document CHEMBL1138467, “Indomethacin amides as a novel molecular scaffold for targeting Trypanosoma cruzi sterol 14alpha-demethylase” (J Med Chem, 2009)
